Screens as filed in PubChem.
Compounds with a hit are over-represented: about 2.6% of the library has one in this group of screens.
E-selectin induc: induces E-selectin expression in human endothelial cells | P16581 | HUVEC E-selectin immunofluorescence imaging; normalized: neutral wells 0, TNF-alpha wells 100 | activation, % at 7.58 µM | hit rate 0.37% among 260,000 | AID 686992;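 active = mean E-selectin-positive cell signal at least 10% of the positive control, reached in at least 60% of replicates, without over 20% cell loss; inconclusive = no rule given, readout overlaps actives, possibly toxicity-flagged; inactive = the rest, including those meeting only one limit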
Target sequence (P16581 whole entry, looked up): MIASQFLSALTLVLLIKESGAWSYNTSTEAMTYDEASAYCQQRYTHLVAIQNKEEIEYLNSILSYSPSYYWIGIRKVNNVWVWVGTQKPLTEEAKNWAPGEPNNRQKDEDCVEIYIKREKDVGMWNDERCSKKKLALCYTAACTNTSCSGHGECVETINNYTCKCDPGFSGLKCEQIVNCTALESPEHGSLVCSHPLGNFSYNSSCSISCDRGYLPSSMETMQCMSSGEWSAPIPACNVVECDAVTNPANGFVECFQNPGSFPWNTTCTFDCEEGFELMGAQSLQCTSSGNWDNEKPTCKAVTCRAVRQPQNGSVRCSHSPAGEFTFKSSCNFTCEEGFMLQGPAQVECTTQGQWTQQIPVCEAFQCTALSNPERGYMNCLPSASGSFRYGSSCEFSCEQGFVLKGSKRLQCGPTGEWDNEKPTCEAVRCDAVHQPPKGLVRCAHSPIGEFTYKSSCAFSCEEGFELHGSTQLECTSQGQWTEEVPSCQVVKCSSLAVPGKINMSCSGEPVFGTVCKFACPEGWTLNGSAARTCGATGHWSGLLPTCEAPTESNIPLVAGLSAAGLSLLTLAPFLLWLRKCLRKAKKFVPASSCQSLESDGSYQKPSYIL
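Material: HUVEC primary endothelial cells; Amount: 3,000 cells per well; Dosing: single concentration; Medium: EGM-2 growth medium on 0.1% gelatin-coated wells; Read-out basis: percent E-selectin-positive cells; Signal: immunofluorescence imaging; Control set: TNF-alpha, DMSO.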
ERAP1 inh: inhibitors of human ERAP1 aminopeptidase; Q9NZ08; recombinant ERAP1, Leu-AMC fluorescence, 60 min; inhibition, % at 10.7 µM; hit rate 0.15% among 340,000; AID 652197;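 active = mean replicate inhibition of at least 30%, or all replicates individually reaching that 30% level; inactive = mean below 30% and not every replicate reaching it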
DENV2 CPE: DENV2-induced cell death inhibition. AID 651640. hit rate 1.7% among 350,000. CPE inhibition, % at 9.99 µM. DENV2-infected cells, cytopathic effect rescue, plate reader; in the data active = CPE inhibition above about 20%, passing the limit was not always enough; inconclusive = no clear call, values can overlap the other calls; tested in BHK-21 cells
GSIS activator: GLuc luminescence reporter in INS-1E cells, primary screen for activators of glucose-dependent secretion of insulin | INS-1E GLuc reporter insulin secretion, 2-3 h | activation, % at 16.6 µM | hit rate 0.61% among 370,000 | AID 743287;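 active = lowest replicate activation of at least 40%, so every replicate reaches that level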
CFTR F508del cor: CFTR F508del correction in bronchial cells | CFBE cells, YFP halide quenching; stimulated with forskolin plus potentiator P3; % fluorescence drop versus neutral controls | activity (quench increase), % at 7.58 µM | hit rate 0.36% among 350,000;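 active = mean added fluorescence quench of at least 8% versus neutral control, with both replicates also reaching 8%; inconclusive = only one of the mean or replicate conditions met; inactive = mean below 8% and not both replicates reaching 8%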;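 note: cells transiently co-express mutant CFTR-F508del with the halide-sensitive YFP; corrector assay measuring rescue of mutant channel to the surface after 24 h compound exposure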
miR-122 sensor: blocks miR-122 activity in Huh7 sensor cells; Huh7 miR-122 Renilla luciferase sensor, 48 h; neutral wells = 0, positive control = 100; activation (reporter increase), % at 12.5 µM; AID 602342; hit rate 0.3% among 340,000;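 active = mean replicate activation score at least 90 and every replicate individually at or above 90; inconclusive = only one of the two criteria met; inactive = neither criterion met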;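 note: higher luciferase means less miR-122 activity so hits act as miR-122 inhibitors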
Hits are given with their value; . = inactive; ? = inconclusive; / = no result shown; ! = a repeat was not active; [ ] = dose if it differs, or a comment.

SMILES | E-selectin induc | ERAP1 inh | DENV2 CPE | GSIS activator | CFTR F508del cor | miR-122 sensor
CCOC(=O)CSc1nnc(-c2ccccc2NC(=O)c2ccccc2)o1 | / | / | / | . | / | .
Cc1noc(C)c1NC(=O)Nc1ccc2c(c1)C(=O)N([C@H](C)CO)C[C@H](C)[C@H](CN(C)C(=O)c1ccccc1)OCCCC[C@H](C)O2 | . | . | 39 | . | . | .
Cc1cc(C(=O)Nc2ccc(C)c(C)c2)n(-c2ccccc2)n1 | 53 | . | . | / | . | .
OCCCNc1ncnc2scc(-c3ccc(Cl)cc3)c12 | / | . | . | 90 | . | /
Cc1noc(C)c1NC(=O)Nc1cccc2c1O[C@@H](CN(C)S(=O)(=O)c1ccc(F)cc1)[C@@H](C)CN([C@@H](C)CO)C2=O | . | . | 89 | . | . | .
COC(=O)c1sc2nc(SCc3ccccc3C)n(N)c(=O)c2c1C | . | . | . | / | . | /
CCOc1ccc(CCNC(=O)COC(=O)CCC(=O)c2cccs2)cc1OCC | . | . | . | . | . | .
COC(C(=O)C(O)C(C)O)C1Cc2cc3cc(OC4CC(OC5CC(O)C(O)C(C)O5)C(O)C(C)O4)c(C)c(O)c3c(O)c2C(=O)C1OC1CC(OC2CC(OC3CC(O)C(OC)C(C)O3)C(O)C(C)O2)C(O)C(C)O1 (stereo unspecified) | . | . | . | . | 13 | .
CO[C@@H]1CN(C)C(=O)c2ccc(NC(=O)C3CCCC3)cc2OC[C@H](C)N(CCC(F)(F)F)C[C@@H]1C | . | . | . | / | . | .
COc1cc(NS(=O)(=O)c2ccc(-n3cccn3)cc2)cc(OC)c1 | / | / | / | / | / | 95
COc1ccc(CCNC(=O)CSC(=O)c2ccccc2)cc1OC | / | . | ? | 46.0 | / | /
C=CCNc1cc(F)ccc1S(=O)(=O)NCC=C | . | . | . | . | . | 95.5
Cc1noc(NC(=O)c2ccccc2Cl)c1C#N | / | / | / | . | / | .
CCC(=O)c1cn(CC(=O)Nc2cccc(C)c2C)c2ccccc12 | / | . | . | . | . | .
O=C(OCCN=C1NS(=O)(=O)c2ccccc21)c1ccccc1 | / | / | / | / | / | 215
CN(C)C(=O)C[C@H]1C[C@H]2c3cc(NS(C)(=O)=O)ccc3O[C@H]2[C@H](CO)O1 | . | . | . | . | . | .
Cc1c(CCC(=O)NCCCCCC(=O)O)c(=O)oc2cc3occ(-c4ccccc4)c3cc12 | . | 35 | . | . | . | .
O=C(C[C@H]1CC[C@@H]2[C@H](COC[C@H](O)CN2S(=O)(=O)c2ccccc2)O1)NCCN1CCCC1 | . | . | 28 | . | . | /
Cc1cc(C(=O)CN2C(=O)C(=O)N(Cc3ccccc3)C2=O)c(C)n1Cc1ccccc1 | . | . | . | . | 9.4 | .
CC[C@@H]1C=C(C(=O)O)[C@H](c2ccc3c(c2)OCO3)N1S(=O)(=O)c1ccc(C)cc1 | . | . | . | . | . | .
Cc1noc(C)c1NC(=O)Nc1ccc2c(c1)C(=O)N(C)[C@@H]1CC[C@@H](CC(=O)NCc3ccc(Cl)cc3)O[C@@H]1CO2 | . | . | ? | . | / | /
COc1ccc(NC(=O)Nc2ccc3c(c2)CC(=O)N([C@H](C)CO)C[C@H](C)[C@@H](CN(C)Cc2ccc(Oc4ccccc4)cc2)O3)cc1 | . | . | . | . | . | .
CCCNC(=O)NC[C@@H]1[C@@H](c2ccc(C3=CCCC3)cc2)[C@H](CO)N1C(=O)CC | . | . | . | . | . | 342.9[16.7 µM]
C[C@H](CO)N1C[C@H](C)[C@@H](CN(C)Cc2ccccc2)Oc2c(NC(=O)CCC(F)(F)F)cccc2C1=O | / | / | / | . | / | /
COc1ccc(-c2cc(C(F)F)n3ncc(C(=O)N4CCc5ccccc54)c3n2)cc1 | / | . | . | . | 14.4 | .
SMILES | E-selectin induc | ERAP1 inh | DENV2 CPE | GSIS activator | CFTR F508del cor | miR-122 sensor
Cc1cc2oc(=O)cc(-c3cc4ccccc4o3)c2cc1O | / | . | . | . | . | .
C[C@H]1CN([C@@H](C)CO)C(=O)c2cc(NC(=O)Nc3ccc(C(F)(F)F)cc3)ccc2O[C@@H]1CN(C)S(=O)(=O)c1ccccc1 | 133 | . | . | . | . | .
O=C(OCC(=O)N1CCc2ccccc21)[C@@H]1CCCN1S(=O)(=O)c1ccccc1F | . | . | 49 | / | . | .
CC(=O)Nc1nc(-c2ccc([N+](=O)[O-])cc2)cs1 | . | . | . | . | . | /
CO[C@H]1CN(C)C(=O)c2ccc(NC(C)=O)cc2OC[C@H](C)N(CCc2ccccc2)C[C@H]1C | . | . | . | . | . | .
O=C(C[C@H]1CC[C@@H]2NC[C@H](O)COC[C@H]2O1)NCCc1ccccc1 | . | . | 25 | . | . | .
O=C(c1ccccc1F)N1CC[C@@H]2[C@H]1c1cc(-c3ccccc3)ccc1N[C@@H]2CO | . | . | . | . | . | .
O=C(O)CC(Sc1n[nH]c(=S)s1)C(=O)O (stereo unspecified) | / | 34 | . | / | / | .
CCCC#Cc1ccc2c(c1)O[C@H](CN(C)S(=O)(=O)c1cccc(OC)c1)[C@@H](C)CN([C@H](C)CO)S2(=O)=O | . | / | / | . | . | .
Cc1ccc(F)cc1S(=O)(=O)N[C@H]1CCN(Cc2ccc(OC(C)C)cc2)C1 | / | . | 29 | / | . | /
CO[C@H]1CN(C)C(=O)c2ccc(NS(C)(=O)=O)cc2OC[C@H](C)N(Cc2ccccn2)C[C@@H]1C | . | . | . | . | . | /
CCC(C)OC1OC(CO)C(O)C(O)C1NC(C)=O (stereo unspecified) | . | . | / | . | / | /
C[C@@H]1CN([C@@H](C)CO)C(=O)Cc2cc(NC(=O)Cc3cn(C)c4ccccc34)ccc2O[C@H]1CN(C)Cc1ccc(C(F)(F)F)cc1 | 61.3 | . | . | . | . | .
CCOC(=O)c1ccc(S(=O)(=O)N2CCC(C(=O)NCC3CCCCC3)CC2)cc1 | . | . | . | . | . | /
COc1ccc(NC(=O)N(C)C[C@@H]2OCCCC[C@H](C)Oc3ccc(NC(=O)CCCN(C)C)cc3C(=O)N([C@H](C)CO)C[C@@H]2C)cc1 | . | . | . | . | . | .
COc1cc(/C=C2\SC(=S)N(NC(=O)c3ccc(O)c(OC)c3)C2=O)ccc1O | / | . | . | . | . | .
C[C@@H]1CN([C@@H](C)CO)C(=O)c2cc(C#CCN(C)C)cnc2O[C@@H]1CN(C)C(=O)c1cccnc1 | . | . | . | . | . | .
O=C(COC(=O)c1ccccc1NCCO)NNC(=O)c1cccs1 | 428 | . | . | . | . | .
